These results are taken from PubChem BioAssay.

Active and inactive are the calls of the source.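 Rule for the calls, unless noted: active = viability at or below 30% in both replicate assays; inconclusive = viability at or below 30% in just one of the two assays; inactive = the rest.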

Assay [1] is described as follows: Her2 expression decrease, cell viability multiplex – SKBR3 breast tumor cells, AlphaScreen, ATP viability, primary screen (AID 461;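 active = Her2 level under about 52% in both replicate screens, with viability over 70% of control, limit read from the data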;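 for Her2 level: lower value means less Her2 protein in the cells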;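 for viability: percent of carrier control wells set as 100% viability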). The settings on record: SKBR3 Her2 protein level, 18-24 h, measured here: SKBR3 viability, ATP luminescence, at 10 µM.
Assay [2] concerns the target Receptor tyrosine-protein kinase erbB-2 (Homo sapiens) (UniProt P04626). The assay is described as above. Conditions: 18-24 h, at 10 µM, stronger effect = lower value.
A short description of assay [3]: reduced viability of SK-BR-3 breast cancer cells – cell-based, 24 h, human, pilot screen (AID 572;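 active = viability at or below 10% of carrier control in both of two separate runs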;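 note: compound exposure lasted between 18 and 24 h rather than exactly 24 h; 100% = carrier-treated control wells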). Conditions: SK-BR-3 viability, CellTiter-Glo luminescence, at 10 µM, stronger effect = lower value.
The nature of assay [4]: HUVEC growth inhibition – cell-based, human, primary screen (AID 575).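 Note: 100% = median of untreated cell wells with 0.1% DMSO on each plate.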 Conditions: HUVEC proliferation, CellTiter-Glo luminescence, 72 h; at 10 µM; stronger effect = lower value. An outline of the steps: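 material = primary HUVEC, no more than 12 passages | input = 1250 cells per well | controls = vehicle and MePR control wells | measured by = CTG luminescence | times = 72 h compound incubation | format = collagen-coated 384-well format | read-out = % viability vs DMSO wells | doses = single 10 µM dose, 0.1% DMSO, from 5x medium stock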
Background: ATP-based viability assays read luminescence as a measure of living cells.

A short description of assay [5]: H69AR cell proliferation blockers – human, duplicate replicates, primary screen (AID 580;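 active = viability at or under a set limit in both replicates, limit being median viability minus 3 SD, cut at about 48% in these data, passing the limit was not always enough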;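 note: 100% = mean luminescence of untreated wells and 0% = no signal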). Conditions: H69AR lung tumor cells viability, ATP luminescence, 72 h; at 10 µM; stronger effect = lower value.
Assay [6] is described as follows: MRP1 drug-resistance reversers in H69AR cells – cell-based, doxorubicin co-treatment, pilot screen (AID 601;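 active = viability loss from added drug above about 55%, and viability with drug at most 40%, in both replicates, limit read from the data, passing the limit was not always enough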). Conditions: CellTiter-Glo, 72 h, at 10 µM; for differential viability (reversal): stronger effect = higher value.
Assay [7] is described as follows: yeast transport mutant growth inhibition pilot in 384-well plates, post-Golgi transport modulator project (AID 636; in the data active = inhibition above about 31%). Conditions: absorbance 615 nm, about 18 h, stronger effect = higher value.
Assay [8] is described as follows: growth suppression of yeast trafficking mutant, preliminary HTS, modulators of trafficking downstream of Golgi apparatus project, 1536-format plate, OD 615 nm (AID 637; in the data active = inhibition above about 30%). The settings on record: yeast transport mutant growth, absorbance 615 nm, 18 h; stronger effect = higher value.
Where [9] appears, read: H69AR cells + 2 uM doxorubicin, measured here: viability with 2 uM doxorubicin, stronger effect = lower value.
[10] abbreviates: H69AR cells, compound alone cytotoxicity.

Chain of Receptor tyrosine-protein kinase erbB-2 (Homo sapiens) (P04626 whole entry, looked up): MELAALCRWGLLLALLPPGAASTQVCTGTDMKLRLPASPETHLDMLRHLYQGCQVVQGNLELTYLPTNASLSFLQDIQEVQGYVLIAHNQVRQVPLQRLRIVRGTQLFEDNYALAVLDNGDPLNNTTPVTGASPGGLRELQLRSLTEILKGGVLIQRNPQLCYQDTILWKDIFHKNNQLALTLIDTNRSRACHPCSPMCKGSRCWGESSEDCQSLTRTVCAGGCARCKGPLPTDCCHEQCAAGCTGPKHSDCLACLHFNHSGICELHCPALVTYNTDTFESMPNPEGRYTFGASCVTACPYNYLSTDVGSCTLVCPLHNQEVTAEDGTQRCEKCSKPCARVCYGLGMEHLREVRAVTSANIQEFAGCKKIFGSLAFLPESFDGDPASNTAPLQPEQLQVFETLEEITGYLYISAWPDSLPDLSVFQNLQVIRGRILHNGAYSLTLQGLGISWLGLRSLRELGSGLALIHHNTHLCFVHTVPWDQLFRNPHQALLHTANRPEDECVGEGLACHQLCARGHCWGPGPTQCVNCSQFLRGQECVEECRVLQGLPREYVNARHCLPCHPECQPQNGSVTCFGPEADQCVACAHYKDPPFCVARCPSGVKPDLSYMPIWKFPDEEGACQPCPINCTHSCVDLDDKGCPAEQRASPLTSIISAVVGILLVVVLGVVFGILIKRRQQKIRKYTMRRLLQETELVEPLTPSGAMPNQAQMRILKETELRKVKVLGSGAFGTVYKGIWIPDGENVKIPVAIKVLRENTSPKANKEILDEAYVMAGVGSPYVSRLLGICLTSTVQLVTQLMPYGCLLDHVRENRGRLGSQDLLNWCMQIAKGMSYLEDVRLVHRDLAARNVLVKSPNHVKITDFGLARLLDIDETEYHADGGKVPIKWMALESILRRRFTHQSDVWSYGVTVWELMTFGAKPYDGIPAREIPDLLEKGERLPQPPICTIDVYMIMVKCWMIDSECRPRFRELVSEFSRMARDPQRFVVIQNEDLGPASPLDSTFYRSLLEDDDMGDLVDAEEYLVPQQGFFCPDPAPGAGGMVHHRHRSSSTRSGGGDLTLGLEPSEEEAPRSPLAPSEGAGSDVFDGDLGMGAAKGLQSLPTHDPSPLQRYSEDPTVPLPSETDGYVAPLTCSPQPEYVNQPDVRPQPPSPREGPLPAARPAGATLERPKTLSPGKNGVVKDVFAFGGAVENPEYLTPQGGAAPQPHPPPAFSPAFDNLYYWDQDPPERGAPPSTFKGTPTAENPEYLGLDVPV

`COc1ccccc1-c1nnc(SCC(=O)N2CC(C)CC(C)C2)o1` (stereo not given): the viability (in general, a read-out of living cells in per cent, often relative to untreated cells) in assay [1] was 80.5%; in assay [3] it was 80.5% (inactive); in assay [4] it was 77.4% (inactive); in assay [5] it was 78.1% (inactive); in assay [6] (setting [9]), 83.2%; in assay [6] (setting [10]), 78.1%. In addition, the Her2 level in assay [2] was 81.5% (inactive). Moreover, the differential viability (reversal) in assay [6] (H69AR cells + 2 uM doxorubicin) is -5.03% (inactive). For the same molecule, the inhibition in assay [7] and in assay [8] was -5% (inactive) in each case.
Turning to `Cc1cc(=O)[nH]c(S/C=C/c2ccccc2)n1`, the viability in assay [1] was 91.5%; in assay [3] it was 91.5% (inactive); in assay [4], 77% (inactive); in assay [5] it was 79.9% (inactive); in assay [6] (setting [9]), 79.4%; in assay [6] (setting [10]), 79.9%. Moreover, the Her2 level in assay [2] is 95% (inactive). The differential viability (reversal) in assay [6] (H69AR cells + 2 uM doxorubicin) is 0.47% (inactive). The inhibition (as a rule, the relative decrease from the control value, in per cent) in assay [7] was -3.12% (inactive); in assay [8], -2.86% (inactive).
For the molecule `O=C(Nc1cccc2c1CCCC2)C1CCN(c2nnnn2-c2ccccc2)CC1`, the viability in assay [1] is 92%; in assay [3], 92% (inactive); in assay [4], 97.7% (inactive); in assay [5], 89.2% (inactive); in assay [6] (setting [9]) it was 83.9%; in assay [6] (setting [10]), 89.2%. Besides, in assay [2], the Her2 level was 99% (inactive). Besides, the differential viability (reversal) in assay [6] (H69AR cells + 2 uM doxorubicin) was 5.29% (inactive). The inhibition was -0.13% (inactive) in assay [7] and -6.45% (inactive) in assay [8].
For `COc1ccc2cc(CN(CCO)C(=O)c3ccc(Br)cc3)c(=O)[nH]c2c1`, the viability is 98% in assay [1]; 98% (inactive) in assay [3]; 90.2% (inactive) in assay [4]; 110% (inactive) in assay [5]; 90.3% in assay [6] (setting [9]); 110% in assay [6] (setting [10]). Besides, the Her2 level in assay [2] was 81.5% (inactive). Further, the differential viability (reversal) in assay [6] (H69AR cells + 2 uM doxorubicin) is 19.2% (inactive). The inhibition was -4.93% (inactive) in assay [7] and 5.41% (inactive) in assay [8].
For the molecule `CCOc1ccc(N(CC(=O)NCC2CCCO2)S(=O)(=O)c2ccc(OC)c(OC)c2)cc1` (stereo not given), the viability in assay [1] is 105%; in assay [3] it was 105% (inactive); in assay [4] it was 118% (inactive); in assay [5], 116% (inactive); in assay [6] (setting [9]), 96.3%; in assay [6] (setting [10]), 116%. Further, in assay [2], the Her2 level was 98.5% (inactive). The differential viability (reversal) in assay [6] (H69AR cells + 2 uM doxorubicin) is 19.2% (inactive). The inhibition in assay [7] was -4% (inactive); in assay [8], -5.97% (inactive).
On to `Cc1cc2ccccc2n1CCNC(=O)c1ccc(S(=O)(=O)N2CCOCC2)cc1`, for which the viability in assay [1] was 95.5%; in assay [3], 95.5% (inactive); in assay [4], 85% (inactive); in assay [5], 93% (inactive); in assay [6] (setting [9]), 97.8%; in assay [6] (setting [10]) it was 93%. The Her2 level in assay [2] is 90% (inactive). In addition, in assay [6] (H69AR cells + 2 uM doxorubicin), the differential viability (reversal) was -4.87% (inactive). Also, the values for the inhibition in assay [7] and in assay [8] were -7.57% (inactive) and 1.75% (inactive), respectively.
For the molecule `CCC12CN3CC(CC)(CN(C1)C3c1ccc(OC(C)C)cc1)C2=O` (stereo not given), the viability in assay [1] is 94%; in assay [3], 94% (inactive); in assay [4] it was 110% (inactive); in assay [5] it was 105% (inactive); in assay [6] (setting [9]) it was 94.6%; in assay [6] (setting [10]) it was 105%. For the same molecule, in assay [2], the Her2 level is 92% (inactive). In assay [6] (H69AR cells + 2 uM doxorubicin), the differential viability (reversal) is 10.7% (inactive). Further, the results for the inhibition in assay [7] and in assay [8] were -3.78% (inactive) and -0.95% (inactive), respectively.
With `COCCn1nnnc1C(c1cc2cc(C)cc(C)c2[nH]c1=O)N1CCN(c2ccccc2F)CC1` (stereo not given), the viability in assay [1] was 102%; in assay [3], 102% (inactive); in assay [4], 78.4% (inactive); in assay [5], 80.9% (inactive); in assay [6] (setting [9]), 86.3%; in assay [6] (setting [10]) it was 80.9%. Besides, in assay [2], the Her2 level was 81.5% (inactive). The differential viability (reversal) in assay [6] (H69AR cells + 2 uM doxorubicin) is -5.39% (inactive). In addition, the figures for the inhibition in assay [7] and in assay [8] were -4% (inactive) and 1.8% (inactive), respectively.
Regarding `CN(CC(O)COc1ccc(OCC(O)CN(C)C2CCCCC2)cc1)C1CCCCC1` (stereo not given), the viability in assay [1] is 88%; in assay [3], 88% (inactive); in assay [4], 65.5% (inactive); in assay [5] it was 89.9% (inactive); in assay [6] (setting [9]) it was 79.5%; in assay [6] (setting [10]) it was 89.9%. In addition, the Her2 level in assay [2] is 82% (inactive). For the same molecule, in assay [6] (H69AR cells + 2 uM doxorubicin), the differential viability (reversal) was 10.4% (inactive). Also, the inhibition in assay [7] was -5.66% (inactive); in assay [8] it was 4.6% (inactive).
For `CCOC(=O)Cc1csc(NC(=O)CSc2nnc(C(C)C)n2CC)n1`, the viability in assay [1] is 126%; in assay [3] it was 126% (inactive); in assay [4] it was 88% (inactive); in assay [5] it was 89.8% (inactive); in assay [6] (setting [9]) it was 88.2%; in assay [6] (setting [10]) it was 89.8%. Further, the Her2 level in assay [2] is 86% (inactive). In addition, the differential viability (reversal) in assay [6] (H69AR cells + 2 uM doxorubicin) was 1.63% (inactive). Besides, the results for the inhibition in assay [7] and in assay [8] were -6.13% (inactive) and 1.59% (inactive), respectively.
As for `O=C(CN(Cc1ccco1)C(=O)c1cc(=O)[nH]c2ccccc12)Nc1ccccc1Br`, the viability in assay [1] is 97%; in assay [3] it was 97% (inactive); in assay [4] it was 98.2% (inactive); in assay [5] it was 83.1% (inactive); in assay [6] (setting [9]) it was 74%; in assay [6] (setting [10]), 83.1%. Further, in assay [2], the Her2 level is 79.5% (inactive). In addition, the differential viability (reversal) in assay [6] (H69AR cells + 2 uM doxorubicin) is 9.09% (inactive). Moreover, the inhibition in assay [7] was -4.4% (inactive); in assay [8] it was -0.33% (inactive).
For `COCc1nnc(NS(=O)(=O)c2ccc(Br)cc2)s1`, the viability in assay [1] is 99.5%; in assay [3] it was 99.5% (inactive); in assay [4], 108% (inactive); in assay [5], 91.3% (inactive); in assay [6] (setting [9]), 95.8%; in assay [6] (setting [10]), 91.3%. In assay [2], the Her2 level is 92% (inactive). Further, the differential viability (reversal) in assay [6] (H69AR cells + 2 uM doxorubicin) is -4.46% (inactive). In addition, the figures for the inhibition in assay [7] and in assay [8] were -5.2% (inactive) and -1.75% (inactive), respectively.
With `CS(=O)(=O)N(CC(=O)Nc1cccc(F)c1)Cc1ccccc1`, the viability was 78.5% in assay [1]; 78.5% (inactive) in assay [3]; 87.5% (inactive) in assay [4]; 103% (inactive) in assay [5]; 90% in assay [6] (setting [9]); 103% in assay [6] (setting [10]). In addition, in assay [2], the Her2 level was 87.5% (inactive). In assay [6] (H69AR cells + 2 uM doxorubicin), the differential viability (reversal) was 13.1% (inactive). Further, the figures for the inhibition in assay [7] and in assay [8] were -3.78% (inactive) and 2.3% (inactive), respectively.
On to `O=c1c(-c2ccc(F)cc2)coc2c3c(ccc12)OCCO3`, for which the viability was 100% in assay [1]; 100% (inactive) in assay [3]; 120% (inactive) in assay [4]; 107% (inactive) in assay [5]; 86.7% in assay [6] (setting [9]); 107% in assay [6] (setting [10]). Also, the Her2 level in assay [2] is 78.5% (inactive). The differential viability (reversal) in assay [6] (H69AR cells + 2 uM doxorubicin) is 20% (inactive). For the same molecule, the inhibition is 0.13% (inactive) in assay [7] and -6.73% (inactive) in assay [8].
As for `CC(=O)Nc1ccc(-c2nn[nH]n2)cc1Cl`, the viability in assay [1] is 87%; in assay [3], 87% (inactive); in assay [4], 104% (inactive); in assay [5], 104% (inactive); in assay [6] (setting [9]), 95.6%; in assay [6] (setting [10]), 104%. Further, in assay [2], the Her2 level is 89% (inactive). For the same molecule, in assay [6] (H69AR cells + 2 uM doxorubicin), the differential viability (reversal) was 8.39% (inactive). In addition, the inhibition in assay [7] is -1.6% (inactive); in assay [8] it was -2.9% (inactive).
Regarding `CCCC(=O)Nc1ccc(OCC(=O)OC)cc1`, the viability in assay [1] was 99.5%; in assay [3], 99.5% (inactive); in assay [4] it was 89.9% (inactive); in assay [5] it was 98.9% (inactive); in assay [6] (setting [9]) it was 93.6%; in assay [6] (setting [10]) it was 98.9%. In addition, the Her2 level in assay [2] is 78.5% (inactive). The differential viability (reversal) in assay [6] (H69AR cells + 2 uM doxorubicin) was 5.34% (inactive). Also, the inhibition was -3.95% (inactive) in assay [7] and 0.79% (inactive) in assay [8].
